tested on: not listed separately; assay: Inhibition of porcine brain tubulin polymerization measured for 15 mins by spectrophotometric method; parameters: species or system Sus scrofa; details: not given
Procedure, shortened: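 Lyophilized purified tubulin resuspended at 2.5 mg mL-1 in assembly buffer (80 mM PIPES pH 6.9, 1 mM MgCl2, 2 mM EGTA, 10% glycerol), mixed with 1 mM GTP and varying compound concentrations; 0.2% v/v DMSO vehicle control. Assembly read at 340 nm, 37 °C. IC50 = concentration inhibiting polymerization by 50%, from four-parameter logistic fit.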

Which IC50 does the source give for COc1ccc([C@H]2[C@H](NC(C)=O)C(=O)N2c2cc(OC)c(OC)c(OC)c2)cc1O (relative stereo) here?
The IC50 was 5050 nM.

tested on: SW48; assay: Antiproliferative activity against human SW48 cells after 72 hrs by MTT assay; assay type: functional, cell-based; details: SW48, 72 h
Procedure, shortened: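 SW48 colorectal adenocarcinoma cells grown in RPMI-1640 with 10% FBS, 2 mM L-glutamine and penicillin/streptomycin at 37 °C, 5% CO2. 8000 cells per well exposed to a range of compound concentrations (in DMSO) for 72 h. MTT then added for 2 h at 37 °C, formazan solubilized, absorbance read at 570 nm. Triplicates in three independent experiments. IC50 from a four-parameter logistic fit against 0.1% DMSO controls.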

With COc1ccc([C@H]2[C@H](NC(=O)c3ccc(Cl)cc3)C(=O)N2c2cc(OC)c(OC)c(OC)c2)cc1O as the compound, how does the IC50 read?
Its IC50 is 271 nM.

Which IC50 does the source give for COc1ccc(C(=O)N[C@@H]2C(=O)N(c3cc(OC)c(OC)c(OC)c3)[C@H]2c2ccc(OC)c(O)c2)cc1 (relative stereo) here?
Its IC50 is 108 nM.

Which IC50 does the source give for COc1ccc([C@H]2[C@H](NC(=O)[C@H](C)N)C(=O)N2c2cc(OC)c(OC)c(OC)c2)cc1O (relative stereo) here?
Its IC50 is 90.6 nM.

Which IC50 does the source give for COc1ccc([C@H]2[C@H](NC(=O)C3CCCCC3)C(=O)N2c2cc(OC)c(OC)c(OC)c2)cc1O (relative stereo) here?
Its IC50 is 244 nM.

For COc1ccc([C@H]2[C@H](NC(C)=O)C(=O)N2c2cc(OC)c(OC)c(OC)c2)cc1O (relative stereo), which IC50 is on record?
The IC50 was 14 nM.

With COc1ccc([C@H]2[C@H](NC(=O)c3cc(OC)c(OC)c(OC)c3)C(=O)N2c2cc(OC)c(OC)c(OC)c2)cc1O (relative stereo) as the compound, how does the IC50 read?
The IC50 was 564 nM.

Which IC50 does the source give for COc1ccc([C@H]2[C@H](NC(=O)Cc3c[nH]c4ccccc34)C(=O)N2c2cc(OC)c(OC)c(OC)c2)cc1O (relative stereo) here?
The IC50 was 49.4 nM.

Which IC50 does the source give for COc1ccc([C@H]2[C@H](NC(=O)c3ccc4ccccc4c3)C(=O)N2c2cc(OC)c(OC)c(OC)c2)cc1O (relative stereo) here?
The IC50 was 220 nM.

For COc1ccc([C@H]2[C@H](NC(=O)c3ccc(F)cc3)C(=O)N2c2cc(OC)c(OC)c(OC)c2)cc1O (relative stereo), which IC50 is on record?
Its IC50 is 384 nM.

With COc1ccc([C@H]2[C@H](NC(=O)c3ccco3)C(=O)N2c2cc(OC)c(OC)c(OC)c2)cc1O (relative stereo) as the compound, how does the IC50 read?
Its IC50 is 18.6 nM.

From ChEMBL document CHEMBL4257525, “Synthesis and biological evaluation of new 3-amino-2-azetidinone derivatives as anti-colorectal cancer agents” (Medchemcomm, 2018)
